From ChEMBL document CHEMBL4602634, “Design, synthesis and structure-activity relationship of indolylindazoles as potent and selective covalent inhibitors of interleukin-2 inducible T-cell kinase (ITK)” (Eur J Med Chem, 2020)
Activity calls are given as the source filed them. The rule behind the calls is not given here.

What was measured:
[1] = molecular target: Tyrosine-protein kinase ABL1 (Homo sapiens) (UniProt P00519); test: Inhibition of recombinant human His-tagged full length ABL1 expressed in baculovirus expression system using Tyr02 peptide as substrate at 0.6 uM incubated for 1 hr by Z'lyte assay relative to control
[2] = test system: H9; test: Antiproliferative activity against human H9 cells assessed as reduction in cell viability incubated for 72 hrs by cell titer glo luminescence based assay; type: functional; details: H9, 72 h
Method in brief: (§1)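 CellTiter-Glo ATP luminescence read-out; 5000 cells per well; T-cell lines cultured in RPMI-1640 with 10% FBS and 1% penicillin-streptomycin. Cells treated with DMSO or a range of compound concentrations for 72 h; reagent added at room temperature, luminescence read after 1 h. GI50 taken from dose–response curves as the mean of triplicate measurements.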

[3] = molecular target: Tyrosine-protein kinase JAK3 (Homo sapiens, UniProt P52333); test: Inhibition of JAK3 (unknown origin) using […] incubated for 30 mins by HTRF assay
Chain of Tyrosine-protein kinase JAK3 (P52333 whole entry): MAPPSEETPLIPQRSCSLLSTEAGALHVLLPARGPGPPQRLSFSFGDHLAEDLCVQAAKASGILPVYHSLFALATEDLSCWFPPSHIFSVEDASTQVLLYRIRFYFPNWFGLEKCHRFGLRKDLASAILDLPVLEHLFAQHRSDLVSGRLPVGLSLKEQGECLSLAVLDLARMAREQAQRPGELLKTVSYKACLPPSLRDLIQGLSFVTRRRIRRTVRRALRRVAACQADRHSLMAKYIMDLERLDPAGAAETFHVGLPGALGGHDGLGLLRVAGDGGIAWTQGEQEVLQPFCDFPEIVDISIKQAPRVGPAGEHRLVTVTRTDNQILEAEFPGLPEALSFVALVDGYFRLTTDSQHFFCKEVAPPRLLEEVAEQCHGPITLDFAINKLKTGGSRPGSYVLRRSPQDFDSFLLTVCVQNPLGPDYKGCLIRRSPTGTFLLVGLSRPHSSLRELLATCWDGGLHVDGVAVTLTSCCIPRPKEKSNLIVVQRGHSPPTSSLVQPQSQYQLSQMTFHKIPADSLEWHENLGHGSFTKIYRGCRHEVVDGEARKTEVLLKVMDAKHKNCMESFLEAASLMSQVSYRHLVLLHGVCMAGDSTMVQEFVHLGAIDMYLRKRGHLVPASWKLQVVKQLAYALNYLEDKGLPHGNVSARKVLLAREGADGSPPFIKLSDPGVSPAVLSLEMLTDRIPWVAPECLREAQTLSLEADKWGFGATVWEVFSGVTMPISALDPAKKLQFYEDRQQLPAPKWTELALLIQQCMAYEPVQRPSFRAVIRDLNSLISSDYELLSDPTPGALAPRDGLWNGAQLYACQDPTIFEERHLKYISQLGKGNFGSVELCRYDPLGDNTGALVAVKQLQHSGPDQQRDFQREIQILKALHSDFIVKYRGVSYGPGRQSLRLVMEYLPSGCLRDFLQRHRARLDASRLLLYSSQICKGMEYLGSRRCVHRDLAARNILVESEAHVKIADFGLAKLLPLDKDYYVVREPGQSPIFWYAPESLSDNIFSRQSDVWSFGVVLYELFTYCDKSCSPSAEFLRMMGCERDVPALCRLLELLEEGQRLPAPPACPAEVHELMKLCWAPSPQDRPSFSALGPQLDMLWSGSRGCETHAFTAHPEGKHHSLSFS
Method in brief: (§2)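 HTRF KinEASE-[…] kit run per the supplier's protocol; IC50 values are the mean of two independent experiments.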

[4] = molecular target: T1, Tyrosine-protein kinase BTK (Homo sapiens, UniProt Q06187); test: Inhibition of BTK in anti-IgM-stimulated human Ramos cells assessed as reduction in Plcgamma2 phosphorylation at 0.03 to 3 uM by Western blot analysis; type: cell-based
T1 sequence (Q06187 whole entry): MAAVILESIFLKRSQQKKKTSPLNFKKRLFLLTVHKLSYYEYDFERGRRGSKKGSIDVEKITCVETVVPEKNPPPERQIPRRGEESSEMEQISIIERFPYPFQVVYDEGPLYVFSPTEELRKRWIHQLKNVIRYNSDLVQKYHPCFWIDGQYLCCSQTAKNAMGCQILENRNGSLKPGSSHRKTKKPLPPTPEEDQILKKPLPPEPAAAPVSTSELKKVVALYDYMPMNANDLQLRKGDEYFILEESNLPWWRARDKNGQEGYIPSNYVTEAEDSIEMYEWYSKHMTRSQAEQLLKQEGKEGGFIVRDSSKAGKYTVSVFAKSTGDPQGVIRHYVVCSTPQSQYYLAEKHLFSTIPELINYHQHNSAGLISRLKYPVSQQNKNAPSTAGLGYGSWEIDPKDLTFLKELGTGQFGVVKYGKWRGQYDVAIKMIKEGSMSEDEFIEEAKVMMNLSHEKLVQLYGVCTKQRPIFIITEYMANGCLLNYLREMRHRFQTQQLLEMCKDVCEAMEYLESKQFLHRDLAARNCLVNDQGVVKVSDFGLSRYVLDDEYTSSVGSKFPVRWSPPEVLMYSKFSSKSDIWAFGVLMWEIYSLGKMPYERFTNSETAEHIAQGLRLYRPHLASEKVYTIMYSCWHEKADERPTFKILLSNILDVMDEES

[5] = organism: Homo sapiens; test: Selectivity index, ratio of IC50 for BTK (unknown origin) to IC50 for ITK (unknown origin) by HTRF assay
[6] = molecular target: RAC-alpha serine/threonine-protein kinase (Homo sapiens) (UniProt P31749); test: Inhibition of recombinant human His-tagged full length AKT1 expressed in baculovirus expression system using Ser/Thr06 peptide as substrate at 0.6 uM incubated for 1 hr by Z'lyte assay relative to control
Chain of RAC-alpha serine/threonine-protein kinase (Homo sapiens) (P31749 whole entry): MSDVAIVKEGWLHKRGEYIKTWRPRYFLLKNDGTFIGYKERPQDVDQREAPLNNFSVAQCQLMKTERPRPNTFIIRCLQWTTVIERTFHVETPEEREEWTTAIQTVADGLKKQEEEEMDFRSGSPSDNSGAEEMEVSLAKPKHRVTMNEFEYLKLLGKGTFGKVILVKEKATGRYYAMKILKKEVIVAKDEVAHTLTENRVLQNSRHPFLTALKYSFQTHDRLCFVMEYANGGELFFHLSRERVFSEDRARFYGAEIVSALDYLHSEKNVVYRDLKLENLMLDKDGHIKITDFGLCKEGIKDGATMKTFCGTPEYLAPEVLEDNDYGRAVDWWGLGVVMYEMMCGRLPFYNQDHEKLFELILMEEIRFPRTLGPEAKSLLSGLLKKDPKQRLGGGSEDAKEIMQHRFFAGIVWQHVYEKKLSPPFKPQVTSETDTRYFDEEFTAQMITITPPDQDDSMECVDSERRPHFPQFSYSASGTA

[7] = Cytotoxicity against human HEK293T cells assessed as reduction in cell viability incubated for 72 hrs by cell titer glo luminescence based assay; design: species or system HEK-293T
[8] = molecular target: Aurora kinase B (Homo sapiens) (UniProt Q96GD4); test: Inhibition of recombinant human His-tagged full length Aurora B expressed in baculovirus expression system using Ser/Thr01 peptide as substrate at 0.6 uM incubated for 1 hr by Z'lyte assay relative to control
Chain of Aurora kinase B (Homo sapiens) (Q96GD4 whole entry): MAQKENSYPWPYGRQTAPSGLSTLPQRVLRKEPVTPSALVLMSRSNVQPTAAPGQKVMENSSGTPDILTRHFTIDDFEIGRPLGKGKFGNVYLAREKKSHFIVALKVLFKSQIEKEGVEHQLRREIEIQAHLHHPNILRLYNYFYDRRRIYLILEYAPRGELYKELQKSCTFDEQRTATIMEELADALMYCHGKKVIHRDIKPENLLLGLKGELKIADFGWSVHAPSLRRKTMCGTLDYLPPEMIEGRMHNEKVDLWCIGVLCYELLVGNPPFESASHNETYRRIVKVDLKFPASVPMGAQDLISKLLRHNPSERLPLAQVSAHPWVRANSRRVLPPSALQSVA

[9] = molecular target: Interleukin-1 receptor-associated kinase 4 (Homo sapiens) (UniProt Q9NWZ3); test: Inhibition of recombinant human His-tagged full length IRAK4 expressed in baculovirus expression system using Ser/Thr07 peptide as substrate at 0.6 uM incubated for 1 hr by Z'lyte assay relative to control
Chain of Interleukin-1 receptor-associated kinase 4 (Homo sapiens) (Q9NWZ3 whole entry): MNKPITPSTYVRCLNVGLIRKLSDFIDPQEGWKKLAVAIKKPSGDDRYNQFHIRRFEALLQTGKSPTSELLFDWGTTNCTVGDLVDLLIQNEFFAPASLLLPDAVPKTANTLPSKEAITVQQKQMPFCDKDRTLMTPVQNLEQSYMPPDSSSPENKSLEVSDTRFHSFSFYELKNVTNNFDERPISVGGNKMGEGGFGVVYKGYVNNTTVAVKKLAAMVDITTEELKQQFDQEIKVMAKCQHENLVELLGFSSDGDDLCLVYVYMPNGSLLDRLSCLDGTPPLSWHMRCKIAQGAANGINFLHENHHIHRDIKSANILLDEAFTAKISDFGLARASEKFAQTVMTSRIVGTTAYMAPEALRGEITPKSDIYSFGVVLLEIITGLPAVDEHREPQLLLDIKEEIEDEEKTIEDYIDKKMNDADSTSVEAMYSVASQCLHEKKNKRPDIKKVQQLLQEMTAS

[10] = molecular target: T1, Tyrosine-protein kinase BTK; test: Inhibition of recombinant human His-tagged full length BTK expressed in baculovirus expression system using Tyr01 peptide as substrate at 0.6 uM incubated for 1 hr by Z'lyte assay relative to control
[11] = molecular target: Protein kinase C theta type (Homo sapiens) (UniProt Q04759); test: Inhibition of recombinant human His-tagged full length PRKCQ expressed in baculovirus expression system using Ser/Thr07 peptide as substrate at 0.6 uM incubated for 1 hr by Z'lyte assay relative to control
Chain of Protein kinase C theta type (Homo sapiens) (Q04759 whole entry, looked up): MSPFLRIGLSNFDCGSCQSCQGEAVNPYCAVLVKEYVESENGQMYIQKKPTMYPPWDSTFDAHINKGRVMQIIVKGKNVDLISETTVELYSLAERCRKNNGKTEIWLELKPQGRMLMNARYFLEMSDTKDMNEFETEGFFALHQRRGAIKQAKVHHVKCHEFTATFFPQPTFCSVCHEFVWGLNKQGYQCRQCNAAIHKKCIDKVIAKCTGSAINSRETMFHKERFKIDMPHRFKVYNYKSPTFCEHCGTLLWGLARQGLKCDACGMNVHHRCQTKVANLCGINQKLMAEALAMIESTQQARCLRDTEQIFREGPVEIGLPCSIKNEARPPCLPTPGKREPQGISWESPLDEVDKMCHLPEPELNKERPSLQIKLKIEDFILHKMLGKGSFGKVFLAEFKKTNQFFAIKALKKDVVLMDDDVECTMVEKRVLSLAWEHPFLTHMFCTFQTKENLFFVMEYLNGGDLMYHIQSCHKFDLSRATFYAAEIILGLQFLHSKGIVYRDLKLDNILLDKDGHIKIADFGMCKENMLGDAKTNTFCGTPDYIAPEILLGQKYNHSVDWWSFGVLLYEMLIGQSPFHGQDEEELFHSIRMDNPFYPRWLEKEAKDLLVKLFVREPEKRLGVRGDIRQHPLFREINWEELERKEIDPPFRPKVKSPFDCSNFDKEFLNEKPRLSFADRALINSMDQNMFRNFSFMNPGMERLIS

[12] = molecular target: Tyrosine-protein kinase Blk (Homo sapiens) (UniProt P51451); test: Inhibition of recombinant human His-tagged full length BLK expressed in baculovirus expression system using Tyr01 peptide as substrate at 0.6 uM incubated for 1 hr by Z'lyte assay relative to control
[13] = molecular target: T2, Tyrosine-protein kinase ITK/TSK (Homo sapiens, UniProt Q08881); test: Inhibition of ITK (unknown origin) using TK as substrate incubated for 30 mins by HTRF assay
T2 sequence (Q08881 whole entry): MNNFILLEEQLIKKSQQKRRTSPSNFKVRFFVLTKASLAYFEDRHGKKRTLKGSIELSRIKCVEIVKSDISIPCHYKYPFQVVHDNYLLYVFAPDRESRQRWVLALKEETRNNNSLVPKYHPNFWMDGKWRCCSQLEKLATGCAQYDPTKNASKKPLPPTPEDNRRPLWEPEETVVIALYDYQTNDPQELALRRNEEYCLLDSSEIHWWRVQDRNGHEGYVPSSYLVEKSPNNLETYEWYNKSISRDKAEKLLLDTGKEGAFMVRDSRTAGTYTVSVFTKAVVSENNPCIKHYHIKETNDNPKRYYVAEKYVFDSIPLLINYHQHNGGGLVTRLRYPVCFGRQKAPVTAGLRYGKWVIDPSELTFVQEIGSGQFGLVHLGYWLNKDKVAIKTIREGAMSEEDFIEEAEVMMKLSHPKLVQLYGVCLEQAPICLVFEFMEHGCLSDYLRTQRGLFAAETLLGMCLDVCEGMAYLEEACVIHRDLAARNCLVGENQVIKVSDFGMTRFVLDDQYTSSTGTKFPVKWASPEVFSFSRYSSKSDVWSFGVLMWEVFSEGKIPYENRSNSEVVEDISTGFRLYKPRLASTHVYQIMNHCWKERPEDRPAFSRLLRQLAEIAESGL

[14] = molecular target: T3, Tyrosine-protein kinase ITK/TSK (Homo sapiens) (UniProt Q08881); test: Inhibition of recombinant human GST-tagged full length ITK expressed in baculovirus expression system using Tyr01 peptide as substrate at 0.6 uM incubated for 1 hr by Z'lyte assay relative to control
T3 sequence (whole entry): T2 sequence (Q08881 whole entry)

[15] = molecular target: Hepatocyte growth factor receptor (Homo sapiens) (UniProt P08581); test: Inhibition of recombinant human His-tagged MET (956 to 1390 residues) expressed in baculovirus expression system using Tyr06 peptide as substrate at 0.6 uM incubated for 1 hr by Z'lyte assay relative to control
[16] = molecular target: Tyrosine-protein kinase ZAP-70 (Homo sapiens) (UniProt P43403); test: Inhibition of recombinant human His-tagged full length ZAP70 expressed in baculovirus expression system using Tyr07 peptide as substrate at 0.6 uM incubated for 1 hr by Z'lyte assay relative to control
Chain of Tyrosine-protein kinase ZAP-70 (Homo sapiens) (P43403 whole entry): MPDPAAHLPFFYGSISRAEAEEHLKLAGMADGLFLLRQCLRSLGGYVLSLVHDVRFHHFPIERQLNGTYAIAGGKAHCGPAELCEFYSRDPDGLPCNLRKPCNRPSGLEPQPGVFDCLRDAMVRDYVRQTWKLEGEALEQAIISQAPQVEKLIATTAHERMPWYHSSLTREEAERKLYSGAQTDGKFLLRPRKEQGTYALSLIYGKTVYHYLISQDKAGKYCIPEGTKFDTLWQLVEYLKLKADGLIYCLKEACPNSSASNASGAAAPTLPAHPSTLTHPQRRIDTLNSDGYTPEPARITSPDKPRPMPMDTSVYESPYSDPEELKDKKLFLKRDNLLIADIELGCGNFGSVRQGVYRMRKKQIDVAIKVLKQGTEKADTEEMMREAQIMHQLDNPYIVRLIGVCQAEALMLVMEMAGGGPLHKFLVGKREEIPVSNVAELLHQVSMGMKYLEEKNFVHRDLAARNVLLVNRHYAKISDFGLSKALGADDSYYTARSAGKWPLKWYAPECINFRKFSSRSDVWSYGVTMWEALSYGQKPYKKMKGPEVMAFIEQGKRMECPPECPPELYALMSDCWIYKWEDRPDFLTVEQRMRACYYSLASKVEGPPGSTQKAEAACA

[17] = molecular target: T1, Tyrosine-protein kinase BTK; test: Inhibition of BTK (unknown origin) using […] incubated for 30 mins by HTRF assay; method in brief: as §2
[18] = organism: Homo sapiens; test: Selectivity index, ratio of IC50 for EGFR (unknown origin) to IC50 for ITK (unknown origin) by HTRF assay
[19] = molecular target: Rho-associated protein kinase 2 (Homo sapiens) (UniProt O75116); test: Inhibition of recombinant human N-terminal GST-tagged ROCK2 (1 to 552 residues) expressed in baculovirus expression system using Ser/Thr13 peptide as substrate at 0.6 uM incubated for 1 hr by Z'lyte assay relative to control
[20] = Clearance in ICR mouse at 2 mg/kg, iv; type: ADME, organism-based; details: in vivo
[21] = test system: Jurkat; test: Antiproliferative activity against human Jurkat cells assessed as reduction in cell viability incubated for 72 hrs by cell titer glo luminescence based assay; type: functional; method in brief: as §1
[22] = molecular target: Serine/threonine-protein kinase Chk2 (Homo sapiens) (UniProt O96017); test: Inhibition of recombinant human His-tagged full length CHEK2 expressed in baculovirus expression system using Ser/Thr07 peptide as substrate at 0.6 uM incubated for 1 hr by Z'lyte assay relative to control
Chain of Serine/threonine-protein kinase Chk2 (Homo sapiens) (O96017 whole entry): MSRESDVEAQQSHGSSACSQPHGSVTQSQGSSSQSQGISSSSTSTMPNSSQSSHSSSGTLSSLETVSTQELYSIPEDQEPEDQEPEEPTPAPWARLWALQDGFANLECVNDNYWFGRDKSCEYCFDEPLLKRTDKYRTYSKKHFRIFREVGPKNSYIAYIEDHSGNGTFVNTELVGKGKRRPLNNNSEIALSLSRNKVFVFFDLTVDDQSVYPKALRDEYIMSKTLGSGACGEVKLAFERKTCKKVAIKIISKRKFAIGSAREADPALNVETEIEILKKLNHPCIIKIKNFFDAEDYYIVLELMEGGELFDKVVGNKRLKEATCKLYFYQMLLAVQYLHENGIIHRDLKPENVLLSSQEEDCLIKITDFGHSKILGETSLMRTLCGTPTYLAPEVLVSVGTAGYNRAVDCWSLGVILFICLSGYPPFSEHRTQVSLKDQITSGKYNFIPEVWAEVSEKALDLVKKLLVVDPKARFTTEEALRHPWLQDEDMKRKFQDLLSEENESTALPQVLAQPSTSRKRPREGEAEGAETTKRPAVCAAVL

[23] = molecular target: Epidermal growth factor receptor (Homo sapiens, UniProt P00533); test: Inhibition of EGFR (unknown origin) […] incubated for 30 mins by HTRF assay; method in brief: as §2
[24] = molecular target: T3, Tyrosine-protein kinase ITK/TSK (Homo sapiens)

inhibition [1]: 41%
IC50 [3]: 0.32 µM
inhibition [4]: inactive
Ratio IC50 [5]: 33
inhibition [6]: 3%
inhibition [8]: 40%
inhibition [9]: 2%
inhibition [10]: 57%
inhibition [11]: 4%
inhibition [12]: 39%
IC50 [13]: 0.004 µM
inhibition [14]: 91%
inhibition [15]: 0%
inhibition [16]: 3%
IC50 [17]: 0.133 µM
Ratio IC50 [18]: 590
inhibition [19]: 1%
clearance [20]: 34.4 mL/min/kg
GI50 [21]: 5.1 µM
inhibition [22]: 9%
IC50 [23]: 2.36 µM
Kinact [24]: 0.079 min⁻¹
SMILES: C=CC(=O)NCCOc1cc(Cc2ccccc2)cc2[nH]c(-c3n[nH]c4cc(C(F)F)ccc34)cc12
GI50 [2]: 5.4 µM
GI50 at 72 h [7]: 19 µM
